Experimental data: ChEMBL document CHEMBL4138133, “2,3-Dihydro-3β-methoxy Withaferin-A Protects Normal Cells against Stress: Molecular Evidence of Its Potent Cytoprotective Activity” (J Nat Prod, 2017)
The source made the active and inactive calls.

Legend:
TIG-3 [1] = assay: Induction of oxidative stress in human TIG3 cells assessed as increase in GADD45alpha mRNA levels by RT-PCR analysis; type: cell-based
Summary of the method: (§1)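 Total RNA from treated TIG-3 cells; cDNA from 2 μg RNA; PCR 95 °C 10 min, 30 cycles (95 °C 45 s, 58 °C 1 min, 72 °C 45 s), 72 °C 10 min; products on 0.8% agarose, band densitometry; three independent experiments.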

TIG-3 [2] = assay: Decrease in Nrf2 expression level in human TIG3 cells at 0.3 to 3 uM by immunoblot analysis; type: ADME, cell-based; details: tig-3, 3 µM
Summary of the method: (§2)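 TIG-3 cells treated with compound, lysed in NP40 buffer (centrifuged 20 min, 4 °C); 10−20 μg protein immunoblotted for indicated proteins; band quantitation from three independent experiments, Student's t or Mann−Whitney test.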

[3] = target: RAC-alpha serine/threonine-protein kinase (Homo sapiens) (UniProt P31749); assay: Induction of AKT-mediated beta-catenin expression level in H2O2 treated human TIG3 cells at 0.3 uM pretreated with H2O2 for 2 hrs followed by compound addition by immunoblot analysis
Summary of the method: (§3)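 TIG-3 cells stressed with H2O2 (500 μM, 2 h), then recovered in medium containing 0.3 or 0.6 μM compound. Lysed in NP40 buffer; 10−20 μg protein immunoblotted for pAkt Ser473, p-p38 Thr180/Tyr182, p-p44/42 Thr202/Tyr204, β-catenin, survivin, Bcl-2 or full-length PARP-1. Triplicate experiments.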

TIG-3 [4] = assay: Decrease in keap1 expression level in human TIG3 cells at 0.3 to 3 uM by immunoblot analysis; type: ADME, cell-based; details: tig-3, 3 µM; summary of the method: as §2
TIG-3 [5] = assay: Cytoprotective activity against H2O2-induced oxidative stress in human TIG3 cells assessed as decrease in CARF level pretreated with H2O2 for 2 hrs followed by compound addition by immuno fluorescence staining based assay; type: functional, cell-based
TIG-3 [6] = assay: Cytotoxicity against human TIG3 cells assessed as decrease in ROS generation at 1.5 to 3 uM after 48 hrs; type: cell-based; details: tig-3, 48 h
[7] = target: Mitogen-activated protein kinase 3 (Homo sapiens) (UniProt P27361); assay: Induction of ERK1 phosphorylation at Thr202 residues in H2O2 treated human TIG3 cells at 0.3 uM pretreated with H2O2 for 2 hrs followed by compound addition by immunoblot analysis; summary of the method: as §3
TIG-3 [8] = assay: Induction of apoptosis in human TIG3 cells assessed as increase in Bax levels at 0.3 to 3 uM by immunoblot analysis; type: cell-based; details: tig-3, 3 µM
Summary of the method: (§4)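 TIG-3 cells treated with compound without added stress. Lysed in NP40 buffer; 10−20 μg protein immunoblotted for Bcl-2 and Bax. Band intensities quantified from three independent sets.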

TIG-3 [9] = assay: Effect on mortalin expression level in human TIG3 cells at 0.3 to 3 uM by immuno fluorescence analysis; type: ADME, cell-based; details: tig-3, 3 µM
Summary of the method: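 Methanol-fixed (chilled absolute methanol) TIG-3 fibroblasts treated with Wi-A or 3βmWi-A; immunofluorescence staining with antibodies, imaged by epifluorescence microscopy; signal quantitated from three independent experiments.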

TIG-3 [10] = assay: Cytoprotective activity against H2O2-induced oxidative stress in human TIG3 cells assessed as increase in cell survival at 3 uM pretreated with H2O2 for 2 hrs followed by compound addition measured after 2 days by crystal violet staining based assay; type: functional
[11] = target: Mitogen-activated protein kinase 1 (Homo sapiens) (UniProt P28482); assay: Induction of ERK2 phosphorylation at Tyr204 residues in H2O2 treated human TIG3 cells at 0.3 uM pretreated with H2O2 for 2 hrs followed by compound addition by immunoblot analysis; summary of the method: as §3
TIG-3 [12] = assay: Cytotoxicity against human TIG3 cells assessed as induction of senescence at 64 population doubling at 0.1 uM; type: cell-based; details: tig-3, 0.1 µM
[13] = target: MAP kinase p38 (Homo sapiens) (UniProt O15264+Q15759+Q16539+P53778); assay: Induction of p38 MAPK phosphorylation at Thr180/Tyr182 residues in H2O2 treated human TIG3 cells at 0.3 uM pretreated with H2O2 for 2 hrs followed by compound addition by immunoblot analysis; summary of the method: as §3
WI-38 [14] = assay: Cytotoxicity against human WI38 cells assessed as cell death at 1 uM after 48 hrs relative to control; type: cell-based; details: wi-38, 48 h
Summary of the method: (§5)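 Normal human fibroblasts (TIG-3, WI38) exposed to serially increasing compound concentrations (0.15 to 50 μM) for 48 or 72 h. Viability scored against untreated control. Triplicate experiments.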

TIG-3 [15] = assay: Induction of oxidative stress in human TIG3 cells assessed as increase in CARF expression level at 0.6 uM by immunoblot analysis; type: cell-based; details: tig-3, 0.6 µM; summary of the method: as §2
WI-38 [16] = assay: Cytotoxicity against human WI38 cells assessed as inhibition of colony formation at 0.1 to 0.3 uM by crystal violet staining based assay; type: cell-based; details: wi-38, 0.3 µM
Summary of the method: (§6)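 Cells seeded at 500 per well and grown about 2 weeks in compound-supplemented medium, with medium changed every fourth day. Colonies fixed, stained and counted. Triplicate; Student's t test.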

TIG-3 [17] = assay: Cytoprotective activity against UV irradiation-induced stress in human TIG3 cells assessed as decrease in p53 level irradiated with 50 mJ/cm2 of UV radiations followed by compound addition by immuno fluorescence staining based assay; type: functional, cell-based
TIG-3 [18] = assay: Cytotoxicity against human TIG3 cells assessed as induction of morphological changes at 0.3 to 1.5 uM after 48 hrs by phase contrast microscopy; type: cell-based; details: tig-3, 48 h
Summary of the method: (§7)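 Phase-contrast microscopy of morphology of control and treated normal human TIG-3 fibroblasts.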

[19] = target: RAC-alpha serine/threonine-protein kinase (Homo sapiens) (UniProt P31749); assay: Induction of Akt phosphorylation at Ser473 residues in H2O2 treated human TIG3 cells at 0.3 uM pretreated with H2O2 for 2 hrs followed by compound addition by immunoblot analysis; summary of the method: as §3
TIG-3 [20] = assay: Cytoprotective activity against H2O2-induced oxidative stress in human TIG3 cells assessed as decrease in p53 level pretreated with H2O2 for 2 hrs followed by compound addition by immuno fluorescence staining based assay; type: functional, cell-based
TIG-3 [21] = assay: Cytoprotective activity against H2O2-induced oxidative stress in human TIG3 cells assessed as increase in Bcl2 level at 0.3 uM pretreated with H2O2 for 2 hrs followed by compound addition by immunoblot analysis; type: functional, cell-based; summary of the method: as §3
TIG-3 [22] = assay: Induction of apoptosis in human TIG3 cells assessed as decrease in Bcl2 levels at 0.3 to 3 uM by immunoblot analysis; type: cell-based; details: tig-3, 3 µM; summary of the method: as §4
TIG-3 [23] = assay: Cytoprotective activity against H2O2-induced oxidative stress in human TIG3 cells assessed as increase in full length PARP level at 0.3 uM pretreated with H2O2 for 2 hrs followed by compound addition by immunoblot analysis; type: functional, cell-based; summary of the method: as §3
TIG-3 [24] = assay: Induction of oxidative stress against human TIG3 cells assessed as increase in CARF mRNA levels by RT-PCR analysis; type: cell-based; summary of the method: as §1
TIG-3 [25] = assay: Cytotoxicity against human TIG3 cells assessed as cell death at 1 uM after 48 hrs relative to control; type: cell-based; details: tig-3, 48 h; summary of the method: as §5
TIG-3 [26] = assay: Induction of oxidative stress in human TIG3 cells assessed as increase in p53 expression level at 0.6 uM by immunoblot analysis; type: cell-based; details: tig-3, 0.6 µM; summary of the method: as §2
TIG-3 [27] = assay: Cytotoxicity against human TIG3 cells assessed as cell death at 0.6 uM; type: cell-based; details: tig-3, 0.6 µM; summary of the method: as §7
TIG-3 [28] = assay: Cytoprotective activity against UV irradiation-induced stress in human TIG3 cells assessed as decrease in CARF level irradiated with 50 mJ/cm2 of UV radiations followed by compound addition by immuno fluorescence staining based assay; type: functional, cell-based
Homo sapiens = species on record: Homo sapiens; assay: Induction of AKT/p38/p44 MAPK-mediated survivin expression level in H2O2 treated human TIG3 cells at 0.3 uM pretreated with H2O2 for 2 hrs followed by compound addition by immunoblot analysis; summary of the method: as §3
TIG-3 [29] = assay: Cytotoxicity against human TIG3 cells assessed as inhibition of colony formation at 0.1 to 0.3 uM by crystal violet staining based assay; type: cell-based; details: tig-3, 0.3 µM; summary of the method: as §6

Measured: Activity

RAC-alpha serine/threonine-protein kinase (Homo sapiens), sequence (P31749 whole entry): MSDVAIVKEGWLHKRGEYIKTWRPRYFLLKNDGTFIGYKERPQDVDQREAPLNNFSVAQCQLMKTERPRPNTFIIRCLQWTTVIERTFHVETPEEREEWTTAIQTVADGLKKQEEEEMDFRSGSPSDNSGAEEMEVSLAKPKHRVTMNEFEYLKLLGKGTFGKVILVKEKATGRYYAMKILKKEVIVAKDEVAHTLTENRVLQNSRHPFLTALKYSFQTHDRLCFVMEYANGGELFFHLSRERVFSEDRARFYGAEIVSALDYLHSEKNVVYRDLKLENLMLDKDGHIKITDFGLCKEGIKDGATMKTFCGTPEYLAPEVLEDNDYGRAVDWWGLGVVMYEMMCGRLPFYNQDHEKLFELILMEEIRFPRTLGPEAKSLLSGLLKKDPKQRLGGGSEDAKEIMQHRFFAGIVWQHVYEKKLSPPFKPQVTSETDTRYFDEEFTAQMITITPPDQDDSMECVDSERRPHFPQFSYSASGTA
Mitogen-activated protein kinase 3 (Homo sapiens), sequence (P27361 whole entry): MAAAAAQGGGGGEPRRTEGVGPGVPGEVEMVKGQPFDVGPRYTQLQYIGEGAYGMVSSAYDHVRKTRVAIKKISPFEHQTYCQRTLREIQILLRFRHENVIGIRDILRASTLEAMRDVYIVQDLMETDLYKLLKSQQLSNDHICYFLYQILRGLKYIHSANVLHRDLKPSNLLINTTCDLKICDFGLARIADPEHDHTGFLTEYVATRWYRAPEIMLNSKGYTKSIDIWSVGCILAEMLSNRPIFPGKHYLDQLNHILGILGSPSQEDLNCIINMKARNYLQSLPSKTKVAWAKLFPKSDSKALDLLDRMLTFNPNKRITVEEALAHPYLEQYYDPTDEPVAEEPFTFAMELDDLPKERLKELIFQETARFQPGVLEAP
Mitogen-activated protein kinase 1 (Homo sapiens), sequence (P28482 whole entry): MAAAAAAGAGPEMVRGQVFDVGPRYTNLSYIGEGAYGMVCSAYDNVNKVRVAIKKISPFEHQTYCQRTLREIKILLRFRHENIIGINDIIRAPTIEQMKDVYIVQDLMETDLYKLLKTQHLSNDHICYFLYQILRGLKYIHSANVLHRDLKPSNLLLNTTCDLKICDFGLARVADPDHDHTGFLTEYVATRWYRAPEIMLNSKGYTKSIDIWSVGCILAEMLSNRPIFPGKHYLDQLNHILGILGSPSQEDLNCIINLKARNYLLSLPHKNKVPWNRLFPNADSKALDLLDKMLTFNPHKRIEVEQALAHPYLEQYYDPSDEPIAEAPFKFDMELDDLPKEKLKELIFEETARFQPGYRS

CC1=C(CO)C(=O)O[C@@H]([C@@H](C)[C@H]2CC[C@H]3[C@@H]4C[C@H]5O[C@]56[C@@H](O)C=CC(=O)[C@]6(C)[C@H]4CC[C@]23C)C1 [WITHAFERIN A]
90%: WI-38 [14] | TIG-3 [25]
inactive: TIG-3 [5] | TIG-3 [10] | TIG-3 [17] | TIG-3 [20] | TIG-3 [21] | TIG-3 [23] | TIG-3 [28]
active: [3] | [7] | [11] | [13] | [19] | Homo sapiens
Toxic: all other assays above
